Assay results published in ChEMBL document CHEMBL3232903, “New pyrazolobenzothiazine derivatives as hepatitis C virus NS5B polymerase palm site I inhibitors” (J Med Chem, 2014).

Tests used:
[1] = Apparent permeability of the compound assessed as membrane retention after 5 hrs by PAMPA assay; assay type: physicochemical
Method in brief: (§1)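 PAMPA, gastrointestinal model. Donor 0.5 mM, diluted from 1 mM DMSO stock in phosphate buffer pH 7.4 (0.025 M). Filter coated with 1% w/v phosphatidylcholine in dodecane; acceptor 50% DMSO in buffer. Incubated 5 or 22 h at room temperature with gentle shaking. Both sides analysed by LC-UV at 254 nm, concentration from peak area. Papp in cm/s and % membrane retention calculated by equations; three plates on different days.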

[2] = biological target: RNA-directed RNA polymerase (Hepacivirus hominis, UniProt O39930, M414T); test: Inhibition of RNA-dependent RNA polymerase activity of HCV genotype 1b HC-J4 recombinant N-terminal histidine tagged C-terminal 21 aminoacids truncated NS5B polymerase M414T mutant at palm site 1 after 1 hr by standard primer dependent elongation assay; design: species or system Hepatitis C virus isolate HC-J4
Method in brief: (§2)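 Recombinant NS5BCΔ21 genotype 1b mutants, M414T, M423T and P495L, each run in a primer-dependent elongation assay as for wild-type enzyme. IC50 is the mean ± SD of two independent experiments in duplicate.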

[3] = tested on: Hepatitis C virus isolate HC-J4; test: Ratio of IC50 for HCV genotype 1b HC-J4 recombinant N-terminal histidine tagged C-terminal 21 aminoacids truncated NS5B polymerase P495L mutant at thumb site 1 to HCV genotype 1b HC-J4 recombinant N-terminal histidine tagged C-terminal 21 aminoacids truncated wild type NS5B polymerase
Method in brief: (§3)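 Fold change is the mutant NS5BCΔ21 IC50 (M414T, M423T or P495L) divided by the wild-type IC50. Both were measured in a primer-dependent elongation assay, from two independent experiments in duplicate.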

[4] = Cytotoxicity against human Huh5-2 cells carrying HCV genotype 1b I389luc-ubi-neo/NS3-3'/5.1 replicon assessed as cell morphological changes after 72 hrs by microscopic analysis; assay type: cell-based; conditions: huh-5-2, 72 h
Method in brief: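 Huh-5-2 replicon cells examined by microscopy for changes in cell morphology after 72 h of compound treatment.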

[5] = biological target: RNA-directed RNA polymerase (Hepacivirus hominis, UniProt O39930, P495L); test: Inhibition of RNA-dependent RNA polymerase activity of HCV genotype 1b HC-J4 recombinant N-terminal histidine tagged C-terminal 21 aminoacids truncated NS5B polymerase P495L mutant at thumb site 1 after 1 hr by standard primer dependent elongation assay; design: species or system Hepatitis C virus isolate HC-J4; method in brief: as §2
[6] = Cytostatic activity against human Huh6 cells carrying HCV genotype 1b I389luc-ubi-neo/NS3-3'/5.1 replicon assessed as reduction in metabolic activity after 72 hrs by MTS assay; assay type: ADME, cell-based
Method in brief: (§4)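 MTS assay measuring bioreduction to formazan, read as host-cell metabolism/proliferation in subgenomic genotype 1b replicon cells. It was run alongside RT-qPCR-based antiviral testing. Huh-9-13 replicon cells lack the luciferase reporter, carry different adaptive mutations and more HCV RNA than Huh-5-2. HuH6 replicon cells use a different host line from Huh-7 and have distinct adaptive mutations. CC50 is the concentration that halves MTS reduction.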

[7] = biological target: RNA-directed RNA polymerase (Hepacivirus hominis, UniProt O39930, M423T); test: Inhibition of RNA-dependent RNA polymerase activity of HCV genotype 1b HC-J4 recombinant N-terminal histidine tagged C-terminal 21 aminoacids truncated NS5B polymerase M423T mutant at thumb site 2 after 1 hr by standard primer dependent elongation assay; design: species or system Hepatitis C virus isolate HC-J4; method in brief: as §2
[8] = Cytostatic activity against human Huh5-2 cells carrying HCV genotype 1b I389luc-ubi-neo/NS3-3'/5.1 replicon assessed as reduction in metabolic activity after 72 hrs by MTS assay; assay type: ADME, cell-based, Huh-5-2; conditions: huh-5-2, 72 h
Method in brief: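 Replicon-bearing Huh-5-2 cells run in parallel with the antiviral read-out; CC50 is the concentration halving MTS bioreduction to formazan, taken as the antimetabolic effect on host cells; mean ± SD from at least three dose–response curves.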

[9] = Selectivity index, ratio of CC50 for human Huh5-2 cells to EC50 for HCV genotype 1b I389luc-ubi-neo/NS3-3'/5.1 replicon infected in human Huh5-2 cells; design: species or system Huh-5-2
Hepatitis C virus [10] = test: Antiviral activity against HCV genotype 1b I389luc-ubi-neo/NS3-3'/5.1 replicon infected in human Huh5-2 cells assessed as inhibition of virus replication by luciferase assay; assay type: functional, cell-based, Hepacivirus hominis; conditions: Huh-5-2
[11] = tested on: Hepatitis C virus isolate HC-J4; test: Inhibition of RNA-dependent RNA polymerase activity of HCV genotype 1b HC-J4 recombinant N-terminal histidine tagged C-terminal 21 aminoacids truncated NS5B polymerase at 50 uM after 1 hr by standard primer dependent elongation assay
Method in brief: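 Recombinant NS5BCΔ21 genotype 1b in a primer-dependent elongation assay. […] IC50 is the concentration halving enzyme activity in vitro; mean ± SD of two independent experiments in duplicate.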

[12] = Inhibition of RNA-dependent RNA polymerase activity of HCV genotype 1b HC-J4 recombinant N-terminal histidine tagged C-terminal 21 aminoacids truncated NS5B polymerase after 1 hr by standard primer dependent elongation assay; design: species or system Hepatitis C virus isolate HC-J4
Method in brief: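 Recombinant NS5BCΔ21 genotype 1b in a primer-dependent elongation assay. IC50 is the concentration halving enzyme activity in vitro; mean ± SD of two independent experiments in duplicate.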

Hepatitis C virus [13] = test: Antiviral activity against HCV genotype 1b I389luc-ubi-neo/NS3-3'/5.1 replicon infected in human Huh6 cells assessed as decrease in replicon RNA content by RT-qPCR analysis; assay type: functional, cell-based, Hepacivirus hominis; conditions: HuH-6
Method in brief: (§5)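 Subgenomic genotype 1b HCV replicon cells: Huh-9-13 (Huh-7 background, no luciferase reporter) and HuH6 (different adaptive mutations). EC50 from decrease in replicon RNA measured by RT-qPCR. Host-cell proliferation and metabolism checked in parallel by MTS assay.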

[14] = Lipophilicity, log P of the compound by shake flask method; assay type: physicochemical; conditions: octanol/water
Method in brief: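 Shake flask: compound dissolved in octanol, then 2.5 mL octanol with 2.5 mL water, sealed and agitated, 10 h to equilibrium. Each phase analysed by HPLC (C18, 50% ACN/50% H2O, 0.8 mL/min, UV).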

[15] = Apparent permeability of the compound after 5 hrs by PAMPA-GI model analysis; assay type: physicochemical; method in brief: as §1
[16] = tested on: Hepatitis C virus isolate HC-J4; test: Ratio of IC50 for HCV genotype 1b HC-J4 recombinant N-terminal histidine tagged C-terminal 21 aminoacids truncated NS5B polymerase M423T mutant at thumb site 2 to HCV genotype 1b HC-J4 recombinant N-terminal histidine tagged C-terminal 21 aminoacids truncated wild type NS5B polymerase; method in brief: as §3
[17] = Induction of steatosis in human Huh-9-13 cells assessed as increase in size of lipid droplets at 90 uM by LipidTOX red staining; assay type: cell-based
Method in brief: (§6)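 Huh-9-13 cells seeded at 25.000 cells/dish in complete DMEM without G418 at 37 °C, 5% CO2. Next day, compound (90 μM) or DMSO added for 3 days. Then stained 30 min with monodansylcadaverine (50 μM; ex 340/em 530 nm), LipidTOX Red (1/1000; ex 577/em 609 nm) or Nile Red (2 μg/mL; yellow-gold at ex 552/em 636 nm). Imaged by confocal microscopy.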

[18] = Induction of phospholipidosis in human Huh-9-13 cells assessed as multilamellar bodies formation at 90 uM by monodansylcadaverine staining; assay type: cell-based; method in brief: as §6
[19] = Cytostatic activity against human Huh-9-13 cells carrying HCV genotype 1b I389luc-ubi-neo/NS3-3'/5.1 replicon assessed as reduction in metabolic activity after 72 hrs by MTS assay; assay type: ADME, cell-based; method in brief: as §4
[20] = tested on: Hepatitis C virus isolate HC-J4; test: Ratio of IC50 for HCV genotype 1b HC-J4 recombinant N-terminal histidine tagged C-terminal 21 aminoacids truncated NS5B polymerase M414T mutant at palm site 1 to HCV genotype 1b HC-J4 recombinant N-terminal histidine tagged C-terminal 21 aminoacids truncated wild type NS5B polymerase; method in brief: as §3
[21] = Apparent permeability of the compound after 22 hrs by PAMPA-GI model analysis; assay type: physicochemical; method in brief: as §1
[22] = Apparent permeability of the compound assessed as membrane retention after 22 hrs by PAMPA assay; assay type: physicochemical; method in brief: as §1
[23] = Induction of steatosis in human Huh-9-13 cells assessed as intracellular accumulation of neutral lipids at 90 uM by Nile Red staining; assay type: cell-based; method in brief: as §6
[24] = Metabolic stability of the compound in human liver microsomes assessed as unmodified compound remaining after 60 mins; assay type: ADME; conditions: read-out: Stability
Method in brief: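 Compound at 50 μM final (DMSO ≤2%) incubated 60 min at 37 °C with human liver microsomal protein (0.2 mg/mL) and an NADPH-generating system in 125 mM phosphate buffer, pH 7.4. Unmodified parent was quantified by LC–MS and reported as percentage remaining.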

Hepatitis C virus [25] = test: Antiviral activity against HCV genotype 1b […] replicon infected in human Huh9-13 cells assessed as decrease in replicon RNA content by RT-qPCR analysis; assay type: functional, cell-based, Hepacivirus hominis; method in brief: as §5

Chain of RNA-directed RNA polymerase (Hepacivirus hominis, UniProt O39930, M423T) (O39930 entry or part of it M423T): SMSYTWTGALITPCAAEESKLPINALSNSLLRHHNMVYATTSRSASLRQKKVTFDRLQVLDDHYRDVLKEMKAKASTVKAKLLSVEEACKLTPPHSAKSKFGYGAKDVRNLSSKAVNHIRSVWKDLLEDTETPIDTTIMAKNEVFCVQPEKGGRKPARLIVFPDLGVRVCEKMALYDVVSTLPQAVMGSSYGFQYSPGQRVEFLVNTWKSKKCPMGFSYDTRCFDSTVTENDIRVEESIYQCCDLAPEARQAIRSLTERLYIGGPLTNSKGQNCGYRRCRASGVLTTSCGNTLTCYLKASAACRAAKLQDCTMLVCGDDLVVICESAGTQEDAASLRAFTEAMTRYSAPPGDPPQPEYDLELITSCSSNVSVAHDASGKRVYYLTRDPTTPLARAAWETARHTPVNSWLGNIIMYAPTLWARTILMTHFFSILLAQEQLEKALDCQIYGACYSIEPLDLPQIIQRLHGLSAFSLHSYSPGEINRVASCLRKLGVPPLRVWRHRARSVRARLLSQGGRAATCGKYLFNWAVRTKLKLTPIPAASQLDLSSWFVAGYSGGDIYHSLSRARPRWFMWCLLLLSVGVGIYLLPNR
Chain of RNA-directed RNA polymerase (Hepacivirus hominis, UniProt O39930, P495L) (O39930 entry or part of it P495L): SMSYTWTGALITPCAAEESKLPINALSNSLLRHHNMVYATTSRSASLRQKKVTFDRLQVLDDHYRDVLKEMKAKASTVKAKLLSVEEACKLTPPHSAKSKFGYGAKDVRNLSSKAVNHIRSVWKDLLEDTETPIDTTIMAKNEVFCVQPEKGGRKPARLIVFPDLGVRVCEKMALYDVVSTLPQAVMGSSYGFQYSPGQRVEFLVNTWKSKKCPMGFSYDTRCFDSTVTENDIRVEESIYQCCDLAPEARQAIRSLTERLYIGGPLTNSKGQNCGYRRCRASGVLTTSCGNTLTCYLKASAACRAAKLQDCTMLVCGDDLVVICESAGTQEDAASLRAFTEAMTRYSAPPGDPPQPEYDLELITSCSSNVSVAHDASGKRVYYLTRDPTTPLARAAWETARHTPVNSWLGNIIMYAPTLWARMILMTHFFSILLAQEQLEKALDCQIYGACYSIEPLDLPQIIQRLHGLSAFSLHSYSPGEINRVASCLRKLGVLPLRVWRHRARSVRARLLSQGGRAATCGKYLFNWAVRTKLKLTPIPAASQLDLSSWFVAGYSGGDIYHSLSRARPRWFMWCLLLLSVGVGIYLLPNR
Chain of RNA-directed RNA polymerase (Hepacivirus hominis, UniProt O39930, M414T) (O39930 entry or part of it M414T): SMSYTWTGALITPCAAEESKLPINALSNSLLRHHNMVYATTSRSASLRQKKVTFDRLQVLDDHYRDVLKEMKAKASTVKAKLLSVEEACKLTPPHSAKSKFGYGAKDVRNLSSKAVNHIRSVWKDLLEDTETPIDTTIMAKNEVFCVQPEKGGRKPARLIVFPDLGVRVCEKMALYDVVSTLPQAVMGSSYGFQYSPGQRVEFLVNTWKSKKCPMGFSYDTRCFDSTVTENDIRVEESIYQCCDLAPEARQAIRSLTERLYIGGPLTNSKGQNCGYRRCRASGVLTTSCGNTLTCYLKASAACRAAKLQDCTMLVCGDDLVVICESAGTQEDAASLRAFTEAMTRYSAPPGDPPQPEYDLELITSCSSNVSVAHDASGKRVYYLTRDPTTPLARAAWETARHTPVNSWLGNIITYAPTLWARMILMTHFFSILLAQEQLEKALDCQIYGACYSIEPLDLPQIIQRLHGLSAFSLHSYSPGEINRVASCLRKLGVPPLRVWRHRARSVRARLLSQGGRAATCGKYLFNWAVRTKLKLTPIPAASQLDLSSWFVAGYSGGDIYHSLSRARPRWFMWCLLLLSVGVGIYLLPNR

SMILES: CN1c2c(C(=O)Nc3ccc(NS(C)(=O)=O)cc3)nn(-c3cccc(Cl)c3)c2-c2ccccc2S1(=O)=O
- R% [1]: 7.3%
- IC50 [2]: 128 µM
- Ratio IC50 [3]: 1.2
- Activity [4]: Toxic
- IC50 [5]: 5.1 µM
- CC50 at 72 h [6]: > 90 µM
- IC50 [7]: 9.3 µM
- CC50 [8]: > 179 µM
- Ratio CC50/EC50 [9]: >18
- EC50 (Hepatitis C virus [10]): 9.8 µM
- EC90 (Hepatitis C virus [10]): 41 µM
- inhibition [11]: > 50%
- IC50 [12]: 4.3 µM
- EC50 (Hepatitis C virus [13]): 14 µM
- logP [14]: 2.11
- Papp [15]: 2.3 ×10⁻⁶ cm/s
- Ratio IC50 [16]: 2.2
- Activity [17]: Toxic
- Activity [18]: Non-toxic
- CC50 [19]: > 90 µM
- Ratio IC50 [20]: 29.7
- Papp [21]: 4.2 ×10⁻⁶ cm/s
- R% [22]: 3.2%
- Activity [23]: Toxic
- remaining at 1 h [24]: 99.9%
- EC50 (Hepatitis C virus [25]): 7.6 µM
